Compound activity deposited in PubChem BioAssay by Broad Institute.
Most compounds without a hit are left out; they make up all but 2.1% or so of the library.
DENV2 CPE rescue = inhibitors of DENV2 cytopathic effect, primary screen, cell-based, plate reader, single concentration; DENV2-infected cells, cytopathic effect rescue; AID 651640, 2012; CPE inhibition, % at 9.99 µM; 1.7% of 350,000 active; in the data active = CPE inhibition above about 20%, passing the limit was not always enough; inconclusive = no clear call, values can overlap the other calls; tested in BHK-21 cells;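 note: 0% = median of neutral control wells and 100% = median of positive control wells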
C2C12 statin = suppressors of statin myotoxicity in C2C12 myotubes, primary screen, cell-based, single point, plate reader; rescue of ATP level, % at 7.49 µM; 0.78% of 330,000 active; C2C12 myotubes + simvastatin, ATP luminescence, 48 h; scaled: DMSO 0, geranylgeraniol control 100; AID 602340, 2012;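 active = mean ATP rescue above about 67%, or every replicate alone reaching that limit, limit read from the data, passing the limit was not always enough; inconclusive = no clear call, values can overlap the other calls; inactive = mean under the limit and some replicate under it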;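 note: myotubes were challenged with 10 µM simvastatin during compound exposure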
Xi reactivation = activators of inactive X chromosome reactivation, primary screen, imaging, XiGFP fibroblasts, GFP high-content imaging, set 2. XiGFP mouse fibroblasts, % GFP-positive cells imaging, 3 d; cells co-treated with 5-aza-dC sensitizer; scaled so ellipticine positive control = 100%. 0.055% of 360,000 active. activation, % at 7.58 µM. AID 743238, 2013;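 active = mean normalized replicate activation at least 10% and every replicate at or above 10%; inconclusive = only one of the two criteria met; inactive = mean below 10% and not all replicates reach 10%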;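 note: 0% = median of on-plate neutral control wells and 100% = ellipticine 6 µM median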
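Material: XiGFP fibroblasts, SV40-immortalized. Buffer or medium: DMEM plus 5-aza-dC sensitizer. Compound: single concentration per compound, delivered by pin transfer. Times: 3 days compound exposure. Controls: ellipticine 6 µM.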
Cneo AK release = Cryptococcus neoformans cell lysis inducers, primary screen, AK release luminescence, single concentration | 0.2% of 360,000 active | C. neoformans lysis, adenylate kinase release luminescence, 4 h; normalised: neutral wells 0, clomiphene wells 100 | lysis activity, % at 15 µM;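 active = mean lysis activity across replicates of at least 80%, whatever share of replicates individually reach that level; inactive = mean lysis activity below 80%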
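Material: C. neoformans cells | Amount: Yeast cell density of 5 × 10^6 cells/mL | Medium: Fresh YPD growth medium | Dosing: Single dose | Times: Static 4 h at 37 °C with compound, 1 h detection | Detection: AK luminescence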
An asterisk follows results filed as active; ? = inconclusive; . = no result given; ! = not active in a repeat.

SMILES	DENV2 CPE rescue	C2C12 statin	Xi reactivation	Cneo AK release
C[C@H]1CCCCO[C@H](CN(C)C(=O)C2CCCCC2)[C@@H](C)CN([C@@H](C)CO)C(=O)c2cc(NC(=O)Nc3ccccc3)ccc2O1	-4	.	0	3
CCCCN1C(=O)NC(NC(C)=O)(C(F)(F)F)C1=O (stereo not given)	.	105*	.	2
COc1ccc(N2CCN(C(=O)c3ccc4c(c3)CCN4S(=O)(=O)c3ccccc3)CC2)cc1	4	134*	0	-1
C/C(=N\NC(=O)c1nnn(-c2nonc2N)c1-c1ccccc1)c1cccnc1	96*	.	0	-1
CO[C@@H]1CN(C)C(=O)c2ccc(NC(=O)NC(C)C)cc2OC[C@H](C)N(C(=O)NC(C)C)C[C@H]1C	-4	0	0	-4
C[C@@H]1CN([C@@H](C)CO)C(=O)Cc2cc(NS(=O)(=O)c3ccc(Cl)cc3)ccc2O[C@@H]1CN(C)Cc1ccc(C(=O)Nc2ccccc2N)cc1	-5	.	-1	.
COc1ccc(S(=O)(=O)N(C)C[C@H]2OCCCC[C@H](C)Oc3ccc(NS(=O)(=O)c4c(C)noc4C)cc3C(=O)N([C@H](C)CO)C[C@@H]2C)cc1	5	.	0	0
CCCN1C[C@H](C)[C@@H](OC)CN(C)C(=O)c2cc(NC(=O)c3cccc(F)c3)ccc2OC[C@@H]1C	-9	-22	1	117*
N#CCCn1c(=O)n(CCC#N)c2ccccc21	-3	.	0	.
Cc1cccc(OCCSCc2nc3ccccc3[nH]2)c1	.	81*	.	-6
Cc1ccc(F)cc1S(=O)(=O)N[C@H]1CCN(Cc2ccc(OC(C)C)cc2)C1	29*	.	.	1
COc1ccc2c3c(n(C)c2c1)[C@H](CO)N(Cc1nccs1)CC31CN(C(=O)CC2CC2)C1	-11	.	0	.
Cc1cc2oc3ccc(NCCCn4ccnc4)cc3c(=O)c2cc1C	.	-4	?	2
Cc1noc(C)c1NC(=O)Nc1ccc2c(c1)C(=O)N([C@H](C)CO)C[C@H](C)[C@H](CN(C)Cc1ccc(Cl)c(Cl)c1)OCCCC[C@H](C)O2	27*	.	0	-4
COc1ccccc1C(=O)Nc1ccc2c(c1)OC[C@H](C)N(C(C)=O)C[C@H](C)[C@H](OC)CN(C)C2=O	.	1	0	101*
C[C@H](CO)N1C[C@H](C)[C@H](CN(C)C)Oc2ccc(NC(=O)Nc3ccc4c(c3)OCO4)cc2CC1=O	13	25	0	-1
O=C(CCN1C(=O)/C(=C/c2ccc3c(c2)OCO3)SC1=S)NNC(=O)c1cccnc1	47*	.	0	.
CC1=Nn2c(nnc2-c2n[nH]c3c2CCC3)SC1	.	-15	.	2
O=C(Nc1nc(-c2ccc([N+](=O)[O-])cc2)cs1)C1=COCCO1	42*	-4	0	1
CCN1CCN(C(=O)C2CC(=O)N(c3ccc(Cl)cc3)C2)CC1 (stereo not given)	61*	2	0	-4
CN1CCN(C(=O)C2CC(=O)N(c3ccc(Cl)cc3)C2)CC1 (stereo not given)	1	4	0	4
COCCn1c(C)cc(C(=O)CSc2nc3ccccc3o2)c1C	.	85*	.	-1
COc1ccc(NC(=O)N(C)C[C@H]2OCCCC[C@H](C)Oc3ccc(NC(=O)C4CCCCC4)cc3C(=O)N([C@@H](C)CO)C[C@@H]2C)cc1	.	.	0	90*
Cc1noc(C)c1NC(=O)N(C)C[C@H]1Oc2c(NC(=O)Nc3ccc(C(F)(F)F)cc3)cccc2C(=O)N([C@@H](C)CO)C[C@@H]1C	27*	12	0	52
CCOC(=O)c1sc(=S)n(-c2ccc(C)cc2)c1N	-11	9	0	1
SMILES	DENV2 CPE rescue	C2C12 statin	Xi reactivation	Cneo AK release
CCCC#Cc1cnc2c(c1)C(=O)N([C@H](C)CO)C[C@@H](C)[C@H](CN(C)C(=O)c1ccc(F)cc1)O2	-13	-6	-1	48
Cc1ccc(C2CC2C(=O)NNC(=S)Nc2cccc(Cl)c2)cc1 (stereo not given)	.	81*	.	3
C[C@@H]1CN([C@H](C)CO)C(=O)c2cc(C#CC3CC3)cnc2O[C@H]1CN(C)C	3	-9	0	-3
O=C(COc1ccccc1)N1CCN(S(=O)(=O)c2cccs2)CC1	.	38	.	-10
COc1ccccc1NC(=O)Nc1ccc2c(c1)C(=O)N(C)C[C@@H](OC)[C@@H](C)CN[C@@H](C)CO2	13	-6	0	0
CC(C)(Oc1ccc(Cl)cc1)C(=O)NCc1ccncc1	.	3	.	0
CCCC#Cc1ccc2c(c1)[C@@H]1[C@@H](CCN1C(=O)CC1CC1)[C@@H](CO)N2C	74*	12	0	0
C[C@H](CO)N1C[C@H](C)[C@@H](CN(C)Cc2ccc(-c3ccccc3)cc2)Oc2c(NC(=O)c3ccncc3)cccc2C1=O	-3	-9	0	0
COCC#Cc1ccc2c(c1)O[C@H](CN(C)S(=O)(=O)c1cccc(F)c1)[C@H](C)CN([C@H](C)CO)S2(=O)=O	11	-16	0	-1
CN(C)c1nc(Oc2ccc(C(=O)OCC(=O)Nc3ccccc3)cc2)nc(N(C)C)n1	.	119*	.	6
COc1ccc(C(=O)c2sc(Nc3ccccc3)nc2N)cc1	5	78*	0	-8
COc1ccccc1C#Cc1ccc2c(c1)[C@H]1[C@H](CCN1S(=O)(=O)c1ccccc1)[C@@H](CO)N2	11	.	0	.
COc1ccc(S(=O)(=O)Nc2ccc3c(c2)C(=O)N([C@@H](C)CO)C[C@@H](C)[C@@H](CN(C)S(=O)(=O)c2cccs2)O3)cc1	-15	30	-1	1
C[C@H]1CN([C@@H](C)CO)C(=O)c2cccc(NC(=O)Nc3ccc4c(c3)OCO4)c2O[C@H]1CN(C)Cc1ccc2c(c1)OCO2	27*	18	1	-7
C[C@@H]1CCCCO[C@@H](CN(C)Cc2ccccc2)[C@H](C)CN([C@H](C)CO)C(=O)c2cc(NS(C)(=O)=O)ccc2O1	3	1	0	-3
